Results gathered from unrelated publications.
Protocols differ between the studies behind these lines.
RPS6KA3 N-terminal kinase domain: Ribosomal protein S6 kinase alpha-3, N-terminal kinase domain (RPS6KA3, Homo sapiens, UniProt P51812)
RPS6KA3: Ribosomal protein S6 kinase alpha-3 (RPS6KA3, Homo sapiens, UniProt P51812)

SMILES | target | observed | mode | method | tested at | endpoint | value
N#CC1(c2ccccn2)CCN(Cc2cc(C(=O)O)c(=O)n3ccccc23)CC1 | Ribosomal protein S6 kinase alpha-3, C-terminal kinase domain (RPS6KA3, Homo sapiens, UniProt P51812) | cell-free assay |  | competition with immobilised ligand | 1 µM | remaining binding | 100%
Cc1nn(C)cc1-c1nc2c(N3CCN(Cc4ccc(Cl)cc4)CC3)c(Cl)cnc2[nH]1 | RPS6KA3 N-terminal kinase domain | binding |  | competition with immobilised ligand | 1 µM | remaining binding | 84%
Nc1ncc(-c2nc(N3CCOCC3)nc(N3CCOCC3)n2)c(C(F)F)n1 | RPS6KA3 N-terminal kinase domain | binding |  | competition with immobilised ligand | 10 µM | remaining binding | 59%
Cn1cncc1[C@](O)(COc1ccc(C#N)cc1-c1ccc(OC(F)(F)F)cc1)c1ccc(C#N)cc1 | RPS6KA3 N-terminal kinase domain | cell-free assay |  | competition with immobilised ligand | 1 µM | remaining binding | 100%
COc1cc(Nc2ncc(F)c(Nc3ccc4c(n3)NC(=O)C(C)(C)O4)n2)cc(OC)c1OC | RPS6KA3 N-terminal kinase domain | binding |  | competition with immobilised ligand | 10 µM | inhibition | 88%
Cn1cc(-c2cccc(N3CCc4c(sc5c4CC(C)(C)C5)C3=O)c2CO)cc(Nc2ccncn2)c1=O | RPS6KA3 | enzyme activity | inhibitor |  | 1 µM | inhibition | 1%
CC(C)(C)c1cc(C=C(C#N)C#N)cc(Br)c1O | RPS6KA3 | enzyme activity | inhibitor |  | 0.5 µM | remaining activity | 92.2%
Cn1cc(-c2cc(F)cc(N3CCn4c(cc5c4CCCC5)C3=O)c2CO)cc(Nc2ccc(N3CCN(C4COC4)CC3)cn2)c1=O | RPS6KA3 | enzyme activity | inhibitor |  | 0.1 µM | inhibition | 7%
O=c1[nH]c2ccccc2n1C1CCN(Cc2ccc(-c3[nH]c4cc5ncnc5cc4nc3-c3ccccc3)cc2)CC1 | RPS6KA3 | cell-free assay |  |  | 0.5 µM | remaining signal | 96.6%
